Laboratory results published in ChEMBL document CHEMBL2331458, “Examination of the mode of action of the almiramide family of natural products against the kinetoplastid parasite Trypanosoma brucei” (J Nat Prod, 2013).
Activity calls are given as the source filed them. The rule behind the calls is not given here. Starred links: 1 amine or outer side, 2 acyl side, 3 side chain; linkers in the order of their positions; H or OH if unused. Non-standard residues stand in square brackets, D forms with d. Residues, ends and D or L forms follow the SMILES beside them. *: point of attachment. NH(CH2CH2O)2CH2CH2NHBiotin = O=C(CCCC[C@@H]1SC[C@@H]2NC(=O)N[C@@H]21)NCCOCCOCCN*; Octanoyl(2R-Me,7,8-dehydro) = C=CCCCC[C@@H](C)C(=O)*; Oct7ynoyl(2R-Me) = C#CCCCC[C@@H](C)C(=O)*; X2 = CN(C)c1ccc2c(CC(=O)*)cc(=O)oc2c1; NMeAEEA = CN(CCOCCOCC(=O)[*:2])[*:1]; Ethylenediamine = C(CN[*:2])N[*:1]; NMeF = CN[C@@H](Cc1ccccc1)C(=O)O; X4 = CC(=O)CCCC[C@@H](C)C(=O)*; Oct(7)enoyl = C=CCCCCCC(=O)*; Oct(7)ynoyl = C#CCCCCCC(=O)*; NMeV = CN[C@H](C(=O)O)C(C)C; Hept6ynoyl = C#CCCCCC(=O)*; X5 = COC(=O)CCCCCCCCN(C)*; NMeA = CN[C@@H](C)C(=O)O; X6 = COC(=O)COCCOCCN(C)*; X3 = C=CCCCCC(=O)*

How the values were obtained:
[1] = system: Trypanosoma brucei brucei; experiment: Antiparasitic activity against Trypanosoma brucei brucei 427-221 assessed as growth inhibition up to 50 uM after 48 hrs by cellTiter-Glo assay; type: functional, organism-based
Method in brief: (§1)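 T. b. brucei 427-221 was grown at 37 °C and 5% CO2 in HMI-9 with 10% FBS, 10% Serum Plus and penicillin/streptomycin, then seeded at 2×10^4/mL. Compounds were serially diluted in DMSO (1% final) and exposed for 48 h. Viability was read by CellTiter-Glo ATP luminescence. Percent inhibition was normalized to thimerosal (2 µM final) and DMSO controls, and IC50 was derived by curve fitting.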

[2] = Drug uptake in 120 hrs post fertilized zebrafish embryo intestinal tract at 1 to 270 uM after 3 hrs by confocal microscopic analysis; type: ADME, Danio rerio; conditions: in vivo
Method in brief: (§2)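 Zebrafish embryos at 48 and 120 h post fertilization were incubated with fluorescent probe or fluorophore control in methylene blue-free egg water at 270, 90, 30 and 0 µM, three embryos per treatment. Localization was imaged by confocal microscopy after 3 h.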

Danio rerio [3] = organism: Danio rerio; experiment: Drug uptake in 48 hrs post fertilized zebrafish embryo lateral line at 1 to 270 uM after 3 hrs by confocal microscopic analysis; type: ADME, organism-based; conditions: in vivo; method in brief: as §2
[4] = Drug uptake in neomycin-untreated zebrafish embryo neuromast at 250 uM after 3 hrs by confocal microscopic analysis; type: ADME, tissue-based, Danio rerio; conditions: in vivo
Method in brief: (§3)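 Zebrafish embryos were pretreated 1 h with neomycin 500 µM or with medium only. Both groups were then exposed to fluorescent probe (250 µM), fluorophore control (250 µM) or no compound for 3 h, and localization was imaged by confocal microscopy.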

Leishmania donovani = experiment: Antiparasitic activity against Leishmania donovani assessed as growth inhibition; type: functional, organism-based
[5] = system: Trypanosoma brucei brucei; experiment: Antiparasitic activity against Trypanosoma brucei brucei 427-221 assessed as growth inhibition after 48 hrs by cellTiter-Glo assay; type: functional, organism-based; conditions: 427-221, 48 h; method in brief: as §1
[6] = Cytotoxicity against african green monkey Vero cells; type: cell-based; conditions: chlorocebus sabaeus, read-out: LD50 (the source's name)
[7] = Selectivity index, ratio of LD50 for african green monkey Vero cells to IC50 for Trypanosoma brucei brucei 427-221; type: toxicity, cell-based; conditions: read-out: Ratio LD50/IC50
[8] = Toxicity in 48 hrs post fertilized zebrafish embryo assessed as survival after 24 hrs by inverted microscopic analysis; type: organism-based, Danio rerio; conditions: in vivo, read-out: MTD
Trypanosoma brucei = experiment: Antiparasitic activity against Trypanosoma brucei assessed as growth inhibition; type: functional, organism-based; method in brief: as §1
[9] = Drug uptake in neomycin-treated zebrafish embryo neuromast at 250 uM after 3 hrs by confocal microscopic analysis; type: ADME, tissue-based, Danio rerio; conditions: in vivo; method in brief: as §3
Danio rerio [10] = organism: Danio rerio; experiment: Drug uptake in 120 hrs post fertilized zebrafish embryo lateral line at 250 to 500 uM after 3 hrs by confocal microscopic analysis; type: ADME, organism-based; conditions: in vivo

| Compound | IC50 [5] [µM] | CC50 [6] [µM] | selectivity ratio [7] | further results |
| --- | --- | --- | --- | --- |
| Cc1cc(C)n2c1C=C1C=CC(CCC(=O)NCCNC(=O)CCc3ccccc3)=[N+]1[B-]2(F)F |  |  |  | Activity [1]: inactive |
| CN(C)c1ccc2c(CC(=O)NCCNC(=O)CCc3ccccc3)cc(=O)oc2c1 |  |  |  | Drug uptake [2]: Active; Drug uptake (Danio rerio [3]): Active; Drug uptake [4]: Not Active |
| C=CCCCCCC(=O)N(C)[C@H](C(=O)N(C)[C@H](C(=O)N(C)[C@H](C(=O)N(C)[C@@H](C)C(=O)N(C)[C@@H](Cc1ccccc1)C(=O)NCCOCCOCCNC(=O)CCCC[C@@H]1SC[C@@H]2NC(=O)N[C@@H]21)C(C)C)C(C)C)C(C)C ({Oct(7)enoyl}-[NMeV][NMeV][NMeV][NMeA][NMeF]-{NH(CH2CH2O)2CH2CH2NHBiotin}) |  |  |  | IC50 (Leishmania donovani): 9.9 µM |
| C#CCCCC[C@@H](C)C(=O)N(C)[C@H](C(=O)N(C)[C@H](C(=O)N[C@H](C(=O)N(C)[C@@H](C)C(=O)N(C)[C@@H](Cc1ccccc1)C(N)=O)C(C)C)C(C)C)C(C)C [ALMIRAMIDE B] ({Oct7ynoyl(2R-Me)}-[NMeV][NMeV]V[NMeA][NMeF]-NH2) | 6 | 52.3 | 8.7 |  |
| C=CCCCCCC(=O)N(C)[C@H](C(=O)N(C)[C@H](C(=O)N(C)[C@H](C(=O)N(C)[C@@H](C)C(=O)N(C)[C@@H](Cc1ccccc1)C(=O)OC)C(C)C)C(C)C)C(C)C ({Oct(7)enoyl}-[NMeV][NMeV][NMeV][NMeA][NMeF]-OMe) | 0.4 | 18.8 | 47 | MNTC at 24 h [8]: 168 µM |
| C=CCCCC[C@@H](C)C(=O)N(C)[C@H](C(=O)N(C)[C@H](C(=O)N[C@H](C(=O)N(C)[C@@H](C)C(=O)N(C)[C@@H](Cc1ccccc1)C(N)=O)C(C)C)C(C)C)C(C)C [ALMIRAMIDE C] ({Octanoyl(2R-Me,7,8-dehydro)}-[NMeV][NMeV]V[NMeA][NMeF]-NH2) | 3 | 33.1 | 11 |  |
| C=CCCCCC(=O)N(C)[C@H](C(=O)N(C)[C@H](C(=O)N(C)[C@H](C(=O)N(C)[C@@H](C)C(=O)N(C)[C@@H](Cc1ccccc1)C(=O)O)C(C)C)C(C)C)C(C)C (X3-[NMeV][NMeV][NMeV][NMeA][NMeF]-OH) | 2.6 | > 70 | > 27 |  |
| Nc1nc(N)nc(Nc2ccc([As]3SCC(CO)S3)cc2)n1 (stereo not given) [MELARSOPROL] |  |  |  | IC50 (Trypanosoma brucei): 0.01 µM |
| C#CCCCCCC(=O)N(C)[C@H](C(=O)N(C)[C@H](C(=O)N(C)[C@H](C(=O)N(C)[C@@H](C)C(=O)N(C)[C@@H](Cc1ccccc1)C(=O)OC)C(C)C)C(C)C)C(C)C ({Oct(7)ynoyl}-[NMeV][NMeV][NMeV][NMeA][NMeF]-OMe) | 0.6 | 27 | 45 |  |
| C=CCCCCCC(=O)N(C)[C@H](C(=O)N(C)[C@H](C(=O)N(C)[C@H](C(=O)N(C)[C@@H](C)C(=O)N(C)[C@@H](Cc1ccccc1)C(=O)N(C)CCOCCOCC(=O)NCCNC(=O)Cc1cc(=O)oc2cc(N(C)C)ccc12)C(C)C)C(C)C)C(C)C ({Oct(7)enoyl}-[NMeV][NMeV][NMeV][NMeA][NMeF][NMeAEEA]-{Ethylenediamine-X2}) |  |  |  | Drug uptake [2]: Active; Drug uptake (Danio rerio [3]): Active; Drug uptake [4]: Active; Drug uptake [9]: Not Active; Drug uptake (Danio rerio [10]): Active |
| Cc1ccc(C(=O)Nc2ccc(S(=O)(=O)O)c3cc(S(=O)(=O)O)cc(S(=O)(=O)O)c23)cc1NC(=O)c1cccc(NC(=O)Nc2cccc(C(=O)Nc3cc(C(=O)Nc4ccc(S(=O)(=O)O)c5cc(S(=O)(=O)O)cc(S(=O)(=O)O)c45)ccc3C)c2)c1 [SURAMIN] |  |  |  | IC50 (Trypanosoma brucei): 1.4 µM |
| C=CCCCCCC(=O)N(C)[C@H](C(=O)N(C)[C@H](C(=O)N(C)[C@H](C(=O)N(C)[C@@H](C)C(=O)N(C)[C@@H](Cc1ccccc1)C(=O)N(C)C)C(C)C)C(C)C)C(C)C ({Oct(7)enoyl}-[NMeV][NMeV][NMeV][NMeA][NMeF]-NMe2) | 0.6 | 23.8 | 40 | IC50 (Leishmania donovani): 2.7 µM |
| C#CCCCCCC(=O)N(C)[C@H](C(=O)N(C)[C@H](C(=O)N(C)[C@H](C(=O)N(C)[C@@H](C)C(=O)N(C)[C@@H](Cc1ccccc1)C(=O)N(C)C)C(C)C)C(C)C)C(C)C ({Oct(7)ynoyl}-[NMeV][NMeV][NMeV][NMeA][NMeF]-NMe2) | 0.6 | 159 | 270 |  |
| C=CCCCCCC(=O)N(C)[C@H](C(=O)N(C)[C@H](C(=O)N(C)[C@H](C(=O)N(C)[C@@H](C)C(=O)N(C)[C@@H](Cc1ccccc1)C(=O)N(C)CCCCCCCCC(=O)OC)C(C)C)C(C)C)C(C)C ({Oct(7)enoyl}-[NMeV][NMeV][NMeV][NMeA][NMeF]-X5) | 0.7 |  |  |  |
| C#CCCCCCC(=O)N(C)[C@H](C(=O)N(C)[C@H](C(=O)N(C)[C@H](C(=O)N(C)[C@@H](C)C(=O)N(C)[C@@H](Cc1ccccc1)C(=O)O)C(C)C)C(C)C)C(C)C ({Oct(7)ynoyl}-[NMeV][NMeV][NMeV][NMeA][NMeF]-OH) | 10.3 | > 68.9 | > 6.7 |  |
| C#CCCCCC(=O)N(C)[C@H](C(=O)N(C)[C@H](C(=O)N(C)[C@H](C(=O)N(C)[C@@H](C)C(=O)N(C)[C@@H](Cc1ccccc1)C(=O)OC)C(C)C)C(C)C)C(C)C (Hept6ynoyl-[NMeV][NMeV][NMeV][NMeA][NMeF]-OMe) | 0.6 | 41.4 | 69 |  |
| C=CCCCCCC(=O)N(C)[C@H](C(=O)N(C)[C@H](C(=O)N(C)[C@H](C(=O)N(C)[C@@H](C)C(=O)N(C)[C@@H](Cc1ccccc1)C(=O)O)C(C)C)C(C)C)C(C)C ({Oct(7)enoyl}-[NMeV][NMeV][NMeV][NMeA][NMeF]-OH) | > 13.7 | 192 |  |  |
| C#CCCCCC(=O)N(C)[C@H](C(=O)N(C)[C@H](C(=O)N(C)[C@H](C(=O)N(C)[C@@H](C)C(=O)N(C)[C@@H](Cc1ccccc1)C(=O)N(C)C)C(C)C)C(C)C)C(C)C (Hept6ynoyl-[NMeV][NMeV][NMeV][NMeA][NMeF]-NMe2) | 1.3 | 156 | 120 |  |
| C#CCCCCC(=O)N(C)[C@H](C(=O)N(C)[C@H](C(=O)N(C)[C@H](C(=O)N(C)[C@@H](C)C(=O)N(C)[C@@H](Cc1ccccc1)C(=O)O)C(C)C)C(C)C)C(C)C (Hept6ynoyl-[NMeV][NMeV][NMeV][NMeA][NMeF]-OH) | > 13.7 | 281 |  |  |
| C=CCCCCC(=O)N(C)[C@H](C(=O)N(C)[C@H](C(=O)N(C)[C@H](C(=O)N(C)[C@@H](C)C(=O)N(C)[C@@H](Cc1ccccc1)C(=O)N(C)C)C(C)C)C(C)C)C(C)C (X3-[NMeV][NMeV][NMeV][NMeA][NMeF]-NMe2) | 0.6 | 93.1 | 160 | IC50 (Leishmania donovani): 6.7 µM |
| N=C(N)c1ccc(OCCCCCOc2ccc(C(=N)N)cc2)cc1 [PENTAMIDINE] |  |  |  | IC50 (Trypanosoma brucei): 0.03 µM |
| C=CCCCCCC(=O)N(C)[C@H](C(=O)N(C)[C@H](C(=O)N(C)[C@H](C(=O)N(C)[C@@H](C)C(=O)N(C)[C@@H](Cc1ccccc1)C(=O)N(C)CCOCCOCC(=O)OC)C(C)C)C(C)C)C(C)C ({Oct(7)enoyl}-[NMeV][NMeV][NMeV][NMeA][NMeF]-X6) | 3.5 |  |  |  |
| CC(=O)CCCC[C@@H](C)C(=O)N(C)[C@H](C(=O)N(C)[C@H](C(=O)N[C@H](C(=O)N(C)[C@@H](C)C(=O)N(C)[C@@H](Cc1ccccc1)C(N)=O)C(C)C)C(C)C)C(C)C [ALMIRAMIDE A] (X4-[NMeV][NMeV]V[NMeA][NMeF]-NH2) |  | 113 |  |  |
| NCCCC(N)(C(=O)O)C(F)F (stereo not given) [EFLORNITHINE] |  |  |  | IC50 (Trypanosoma brucei): 59 µM |
| C=CCCCCC(=O)N(C)[C@H](C(=O)N(C)[C@H](C(=O)N(C)[C@H](C(=O)N(C)[C@@H](C)C(=O)N(C)[C@@H](Cc1ccccc1)C(=O)OC)C(C)C)C(C)C)C(C)C (X3-[NMeV][NMeV][NMeV][NMeA][NMeF]-OMe) | 0.6 | 24.7 | 41 |  |
